Entries after “also recorded” stand apart in the source; their conditions may differ. Like-named read-outs stand apart in the source and are kept apart here.
What was measured:
[1] = target: T1, MOR (Mus musculus, UniProt P42866); format: cell-based; settings: 24 h pretreatment
[2] = target: T1, MOR; settings: 24 h pretreatment; values previously published; cited from earlier work
[3] = target: μ opioid receptor (MOR) (Mus musculus, UniProt P42866); experiment: [35S]-GTPγS functional assay in mMOR-CHO cell membranes; format: biochemical
Chain of μ opioid receptor (MOR) (P42866 whole entry): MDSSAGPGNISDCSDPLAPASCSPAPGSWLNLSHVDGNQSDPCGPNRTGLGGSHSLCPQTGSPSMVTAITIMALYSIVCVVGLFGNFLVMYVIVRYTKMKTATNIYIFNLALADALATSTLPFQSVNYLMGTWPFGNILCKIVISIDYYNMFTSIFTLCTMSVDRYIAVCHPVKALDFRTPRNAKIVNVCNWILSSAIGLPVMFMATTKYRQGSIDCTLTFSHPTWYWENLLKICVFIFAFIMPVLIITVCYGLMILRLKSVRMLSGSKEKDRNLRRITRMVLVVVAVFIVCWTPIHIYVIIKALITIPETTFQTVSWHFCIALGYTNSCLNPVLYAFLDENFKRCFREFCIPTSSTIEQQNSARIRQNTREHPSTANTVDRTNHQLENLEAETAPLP

[4] = target: hMOR (Homo sapiens, UniProt P35372); experiment: Ca2+ flux assay in Gαqi5 transfected hMOR-CHO cells; format: cell-based; settings: agonism study
Chain of hMOR (P35372 whole entry): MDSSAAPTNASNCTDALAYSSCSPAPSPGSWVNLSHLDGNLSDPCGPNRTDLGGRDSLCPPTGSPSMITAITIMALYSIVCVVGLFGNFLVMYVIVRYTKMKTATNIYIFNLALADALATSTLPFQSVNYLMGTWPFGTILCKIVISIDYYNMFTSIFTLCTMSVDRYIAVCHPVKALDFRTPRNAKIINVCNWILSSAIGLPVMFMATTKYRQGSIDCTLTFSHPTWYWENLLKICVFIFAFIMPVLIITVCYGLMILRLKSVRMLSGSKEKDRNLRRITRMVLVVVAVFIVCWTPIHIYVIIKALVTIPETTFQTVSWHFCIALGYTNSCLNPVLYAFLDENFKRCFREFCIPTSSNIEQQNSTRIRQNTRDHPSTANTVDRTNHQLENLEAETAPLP

[5] = system: mice; settings: cited from earlier work
[6] = target: DOR; settings: read-out: DOR Ki; cited from earlier work
[7] = target: δ opioid receptor (DOR) (Mus musculus, UniProt P32300); experiment: [35S]-GTPγS functional assay in mDOR-CHO cells; format: biochemical
Chain of δ opioid receptor (DOR) (P32300 whole entry): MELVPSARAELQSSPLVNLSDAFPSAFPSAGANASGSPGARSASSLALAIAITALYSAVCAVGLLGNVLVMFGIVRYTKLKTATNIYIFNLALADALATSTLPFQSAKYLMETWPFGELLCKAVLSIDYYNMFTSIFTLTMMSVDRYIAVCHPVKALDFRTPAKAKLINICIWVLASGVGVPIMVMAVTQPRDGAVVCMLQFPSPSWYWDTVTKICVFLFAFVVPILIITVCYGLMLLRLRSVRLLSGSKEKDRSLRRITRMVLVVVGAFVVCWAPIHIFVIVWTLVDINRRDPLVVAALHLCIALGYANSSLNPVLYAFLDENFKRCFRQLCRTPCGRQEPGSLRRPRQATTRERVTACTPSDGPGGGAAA

[8] = target: human NOP receptor (Homo sapiens, UniProt P41146); experiment: [3H]nociceptin NOP receptor binding assay; settings: 3 μM test ligand
Chain of human NOP receptor (P41146 whole entry): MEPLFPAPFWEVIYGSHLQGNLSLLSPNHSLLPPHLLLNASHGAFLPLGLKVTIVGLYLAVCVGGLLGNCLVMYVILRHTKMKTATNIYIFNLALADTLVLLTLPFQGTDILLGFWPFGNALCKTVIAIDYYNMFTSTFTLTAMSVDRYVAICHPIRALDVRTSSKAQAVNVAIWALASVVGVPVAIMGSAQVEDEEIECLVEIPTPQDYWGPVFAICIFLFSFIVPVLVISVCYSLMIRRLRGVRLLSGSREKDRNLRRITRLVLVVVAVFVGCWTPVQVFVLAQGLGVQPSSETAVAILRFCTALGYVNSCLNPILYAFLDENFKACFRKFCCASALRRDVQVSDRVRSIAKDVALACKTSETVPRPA
Procedure, shortened: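 Membranes came from CHO cells stably expressing human NOP receptor (~5 pmol/mg protein), lysed hypotonically in Tris/EDTA/PMSF (pH 7.4). Binding used 20 μg protein with 0.2 nM [3H]nociceptin in 50 mM Tris-HCl, 0.1% BSA, pH 7.4, with or without 3 μM test compound. Percent inhibition = 100% − (binding with compound − nonspecific)/(total − nonspecific) × 100%.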

[9] = target: MOR in mouse thalamus (Mus musculus, UniProt P42866); experiment: [35S]-GTPγS functional assay in mouse thalamus membranes; format: biochemical
Chain of MOR in mouse thalamus (P42866 whole entry): as the sequence (P42866 whole entry) above

[10] = target: κ opioid receptor (KOR) (Mus musculus, UniProt P33534); experiment: [35S]-GTPγS functional assay in mKOR-CHO cells; format: biochemical
Chain of κ opioid receptor (KOR) (P33534 whole entry): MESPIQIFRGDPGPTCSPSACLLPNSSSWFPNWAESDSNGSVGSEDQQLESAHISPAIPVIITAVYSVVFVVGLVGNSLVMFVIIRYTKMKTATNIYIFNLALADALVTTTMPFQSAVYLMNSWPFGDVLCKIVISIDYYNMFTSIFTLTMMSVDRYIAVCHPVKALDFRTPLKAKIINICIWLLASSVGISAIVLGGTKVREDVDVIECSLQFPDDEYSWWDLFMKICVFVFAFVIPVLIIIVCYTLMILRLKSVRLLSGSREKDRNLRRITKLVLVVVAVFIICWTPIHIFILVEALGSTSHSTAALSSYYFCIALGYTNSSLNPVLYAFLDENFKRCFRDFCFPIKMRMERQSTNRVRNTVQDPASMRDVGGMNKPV

[11] = system: morphine-pelleted mice; experiment: Withdrawal assay in chronic morphine-pelleted mice; format: in vivo, mouse
[12] = target: T1, MOR; format: cell-based
[13] = system: MOR in rat thalamus; settings: cited from earlier work
[14] = 1 mg/kg s.c., morphine-pelleted mice
[15] = 50 mg/kg s.c., morphine-pelleted mice

T1 sequence (P42866 whole entry): as the sequence (P42866 whole entry) above

C[C@@H](NC(=O)[C@@H](N)Cc1ccc(O)cc1)C(=O)NCC(=O)N(C)[C@@H](Cc1ccccc1)C(=O)NCCO [DAMGO, [D-Ala^2, N-MePhe^4, Gly-ol]-enkephalin, reference compound]
Reduction in receptor density (Bmax) ([1]; versus vehicle): ~50%
Bmax (pmol/mg) of [3H]naloxone saturation binding after pretreatment [2]: 1.49 ± 0.12 pmol/mg

O=C(N[C@H]1CC[C@@]2(O)[C@H]3Cc4ccc(O)c5c4[C@@]2(CCN3CC2CC2)[C@H]1O5)c1cccc2cc[nH]c12 [NAN, 17-cyclopropylmethyl-3,14β-dihydroxy-4,5α-epoxy-6α-(indole-7-carboxamido)morphinan]
Effect on the DAMGO Emax value ([3]; 5 nM coincubation, mMOR-CHO cells and thalamus): did not have any effect on the DAMGO Emax value
MOR stimulation compared to other ligands ([3]; mMOR-CHO cells): low MOR stimulation that was significantly less than DAMGO and similar to NAQ and nalbuphine
Emax ([3]; read-out: Emax (% DAMGO)): 25.5 ± 1.58%
Agonism in Ca2+ flux assay [4]: no apparent agonism
Antinociception in the tail-flick assay [5]: did not produce antinociception
Antagonism of the antinociceptive activity of morphine ([5]; mice, warm water tail immersion assay): almost completely antagonized
Bmax (pmol/mg) of [3H]naloxone saturation binding after pretreatment ([1]; 1 μM): 3.92 ± 0.20 pmol/mg
Ki [6]: 13.7 ± 1.39 nM
EC50 ([7]; DOR EC50 (nM), mDOR-CHO): 22.8 ± 3.95 nM
Emax ([7]; read-out: DOR Emax (% max of SNC80), mDOR-CHO, relative to 5 μM SNC80): ~27%
Inhibition of [3H]-nociceptin binding to the NOP receptor [8]: did not inhibit binding; also recorded: did not show NOP binding
MOR stimulation compared to other ligands [9]: low MOR stimulation that was significantly less than DAMGO and similar to NAQ and nalbuphine
EC50 ([10]; KOR EC50 (nM), mKOR-CHO): 17.8 ± 3.24 nM
Emax ([10]; read-out: KOR Emax (% max of U50,488H), mKOR-CHO, relative to 5 μM U50,488H): ~74%
Escape jumps versus 1 mg/kg NTX [11, 14]: significantly less
Wet-dog shakes versus 1 mg/kg NTX [11, 14]: significantly less
Escape jumps versus 1 mg/kg NTX ([11]; 10 mg/kg s.c., morphine-pelleted mice): not significantly different
Escape jumps versus 1 mg/kg NTX [11, 15]: not significantly different
Paw tremors versus 1 mg/kg NTX [11, 15]: significantly less
Wet-dog shakes versus 1 mg/kg NTX [11, 15]: significantly less
Withdrawal signs in placebo-pelleted mice ([11]; 50 mg/kg s.c., placebo-pelleted mice, 20 min observation): did not induce any significant withdrawal signs

O=C(N[C@H]1CC[C@@]2(O)[C@H]3Cc4ccc(O)c5c4[C@@]2(CCN3CC2CC2)[C@H]1O5)c1cc2ccccc2cn1 [NAQ, 17-cyclopropyl-methyl-3,14β-dihydroxy-4,5α-epoxy-6α-(isoquinoline-3-carboxamido)morphinan]
Apparent increase in [3H]naloxone KD value after treatment ([1]; versus vehicle): 3.5–4 fold
Change of DAMGO EC50 value after ligand pretreatment (desensitization) [12]: did not produce a significant change
Bmax (pmol/mg) of [3H]naloxone saturation binding after pretreatment [2]: 3.75 ± 0.34 pmol/mg

O=C1CC[C@@]2(O)[C@H]3Cc4ccc(O)c5c4[C@@]2(CCN3CC2CC2)[C@H]1O5 [NTX, naltrexone]
Functional character in the rat thalamus [13]: pure antagonists

Oc1ccc2c3c1O[C@H]1[C@@H](O)CC[C@@]4(O)[C@@H](C2)N(CC2CCC2)CC[C@]314 [nalbuphine]
Functional character in the rat thalamus [13]: pure antagonists
